Reference: ChEMBL document CHEMBL3352369, “Design, synthesis and biological evaluation of novel 1-hydroxyl-3-aminoalkoxy xanthone derivatives as potent anticancer agents” (Eur J Med Chem, 2014)
The source made the active and inactive calls. No cut-off for these calls is given here.

Experiments:
Type in all cases: functional, cell-based
CNE = experiment: Antiproliferative activity against human CNE cells assessed as inhibition of cell viability after 48 hrs by MTT assay
Procedure, shortened: (§1)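 A549, BEL-7402 and CNE lines from SIBS (Shanghai), grown as monolayer in RPMI 1640 with 10% FBS. 5000 cells/well in 96-well plates, graded concentrations for 48 h. MTT incubation 4 h at 37 C, DMSO solubilisation, A490 read. IC50 derived from survival relative to untreated control; 5-fluorouracil reference.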

[1] = Antiproliferative activity against human Bel7402 cells assessed as inhibition of cell viability after 48 hrs by MTT assay; details: Bel-7402, 48 h; procedure, shortened: as §1
MGC-803 [2] = experiment: Antiproliferative activity against human MGC803 cells assessed as inhibition of cell viability after 48 hrs by MTT assay; details: MGC-803, 48 h
Procedure, shortened: (§2)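 MGC-803 cells from SIBS (Shanghai), monolayer in RPMI 1640 with 10% FBS. 5000 cells/well in 96-well plates, exposed to compound for 24, 48 or 72 h. MTT added for a further 4 h at 37 C, formazan dissolved in DMSO, absorbance read at 490 nm. Survival rate = sample/control absorbance × 100%. n = 5, three independent experiments, two-tailed t-test.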

A549 = experiment: Antiproliferative activity against human A549 cells assessed as inhibition of cell viability after 48 hrs by MTT assay; details: A549, 48 h; procedure, shortened: as §1
MGC-803 [3] = experiment: Anticancer activity against human MGC803 cells assessed as colony formation after 24 hrs
Procedure, shortened: (§3)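 Clonogenic assay: MGC-803 seeded at 200 cells/well in 6-well plates and treated for 24 h. Then kept 10 d at 37 C in humidified CO2. Colonies of >50 cells counted; survival expressed as percent of untreated control (100%). n = 3, three independent experiments.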

MGC-803 [4] = experiment: Anticancer activity against human MGC803 cells assessed as colony formation at > 1 uM after 24 hrs; procedure, shortened: as §3
MGC-803 [5] = experiment: Induction of apoptosis in human MGC803 cells assessed as nuclear condensation after 24 hrs
MGC-803 [6] = experiment: Induction of apoptosis in human MGC803 cells assessed as koss of Ca2+ homeostasis after 24 hrs by fluorescence microscopy
MGC-803 [7] = experiment: Induction of apoptosis in human MGC803 cells assessed as change in mitochondrial membrane potential by Rhodamine 123 assay
Procedure, shortened: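 Mitochondrial membrane potential measured with the cationic dye rhodamine 123 in treated MGC-803 cells at 10, 50 and 100 μM. Cellular fluorescence intensity normalised to baseline values of untreated control as a semiquantitative index.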

MGC-803 [8] = experiment: Anticancer activity against human MGC803 cells assessed as inhibition of cell viability after 24 to 72 hrs by MTT assay; procedure, shortened: as §2
MGC-803 [9] = experiment: Anticancer activity against human MGC803 cells assessed as inhibition of cell viability at 0.01 to 100 uM by MTT assay; details: TDE = time-dependent effect; procedure, shortened: as §2
MGC-803 [10] = experiment: Antiproliferative activity against human MGC803 cells assessed as inhibition of cell viability after 24 hrs by MTT assay; details: MGC-803, 24 h; procedure, shortened: as §2
MGC-803 [11] = experiment: Antiproliferative activity against human MGC803 cells assessed as inhibition of cell viability after 72 hrs by MTT assay; details: MGC-803, 72 h; procedure, shortened: as §2
MGC-803 [12] = experiment: Anticancer activity against human MGC803 cells assessed as cell shrinkage and deformation at 100 uM after 72 hrs by inverted phase contrast microscopy assay

Row | Structure (SMILES) | IC50 (CNE) | IC50 [1] | IC50 (MGC-803 [2]) | IC50 (A549) | other results
1 | C[N+]1(CCCCOc2cc(O)c3c(=O)c4ccccc4oc3c2)CCCC1 | > 100 µM | > 100 µM | 8.04 µM | 19.5 µM | –
2 | C[N+]1(CCCCCOc2cc(O)c3c(=O)c4ccccc4oc3c2)CCCC1 | 3.88 µM | > 100 µM | 12.7 µM | 10.7 µM | –
3 | O=c1c2ccccc2oc2cc(OCCCCBr)cc(O)c12 | 85.6 µM | 67.9 µM | 22.7 µM | > 100 µM | –
4 | CN(C)CCCCOc1cc(O)c2c(=O)c3ccccc3oc2c1 | 3.81 µM | 20.3 µM | 5.99 µM | 8.83 µM | –
5 | O=c1c2ccccc2oc2cc(OCCCCN3CCCC3)cc(O)c12 | 5.97 µM | 20.8 µM | 4.5 µM | 18.5 µM | –
6 | C[N+]1(CCCCOc2cc(O)c3c(=O)c4ccccc4oc3c2)CCOCC1 | 92.9 µM | > 100 µM | 17.6 µM | > 100 µM | –
7 | CCN(CC)CCCCOc1cc(O)c2c(=O)c3ccccc3oc2c1 | 3.63 µM | 20.1 µM | 3.57 µM | 7.57 µM | inhibition (MGC-803 [3]): Dose-dependent effect; inhibition (MGC-803 [4]): Active; inhibition (MGC-803 [5]): Dose-dependent effect; Activity (MGC-803 [6]): Dose-dependent effect; Activity (MGC-803 [7]): Dose-dependent effect; inhibition (MGC-803 [8]): Dose-dependent effect; inhibition (MGC-803 [9]): tde; IC50 (MGC-803 [10]): 11.9 µM; IC50 (MGC-803 [11]): 1.82 µM; inhibition (MGC-803 [12]): Active
8 | C[N+]1(CCCOc2cc(O)c3c(=O)c4ccccc4oc3c2)CCCC1 | > 100 µM | > 100 µM | 9.66 µM | > 100 µM | –
9 | O=c1c2ccccc2oc2cc(OCCCCN3CCOCC3)cc(O)c12 | > 100 µM | > 100 µM | > 100 µM | > 100 µM | –
10 | O=c1c2ccccc2oc2cc(OCCCCCCBr)cc(O)c12 | > 100 µM | > 100 µM | > 100 µM | > 100 µM | –
11 | O=c1c2ccccc2oc2cc(OCCCCCCN3CCCC3)cc(O)c12 | 1.24 µM | 17.9 µM | 5.32 µM | 8.94 µM | –
12 | CC[N+](C)(CC)CCCCOc1cc(O)c2c(=O)c3ccccc3oc2c1 | > 100 µM | > 100 µM | 4.61 µM | 13 µM | –
13 | O=c1c2ccccc2oc2cc(OCCCCN3CCCCC3)cc(O)c12 | 16.2 µM | 54.4 µM | 28.2 µM | 88.4 µM | –
14 | C[N+]1(CCCCCCOc2cc(O)c3c(=O)c4ccccc4oc3c2)CCCC1 | 4.82 µM | 23.9 µM | 14.8 µM | 9.95 µM | –
15 | O=c1c2ccccc2oc2cc(OCCCCCBr)cc(O)c12 | > 100 µM | 77.2 µM | 24.4 µM | > 100 µM | –
16 | C[N+]1(CCOc2cc(O)c3c(=O)c4ccccc4oc3c2)CCCC1 | 65.9 µM | > 100 µM | 83.3 µM | > 100 µM | –
17 | O=c1[nH]cc(F)c(=O)[nH]1 [FLUOROURACIL] | 15.1 µM | 19.8 µM | 7.76 µM | 7.62 µM | –
18 | O=c1c2ccccc2oc2cc(OCCCCCN3CCCC3)cc(O)c12 | 12.1 µM | 18.2 µM | 3.81 µM | 5.99 µM | –
19 | O=c1c2ccccc2oc2cc(OCCCN3CCCC3)cc(O)c12 | 6.25 µM | 13 µM | 6.66 µM | 11.6 µM | –
20 | O=c1c2ccccc2oc2cc(OCCBr)cc(O)c12 | > 100 µM | > 100 µM | 21.5 µM | > 100 µM | –
21 | C[N+]1(CCCCOc2cc(O)c3c(=O)c4ccccc4oc3c2)CCCCC1 | 26.5 µM | > 100 µM | 5.13 µM | 19.2 µM | –
22 | C[N+](C)(C)CCCCOc1cc(O)c2c(=O)c3ccccc3oc2c1 | 38.5 µM | > 100 µM | 38.1 µM | 83.9 µM | –
23 | O=c1c2ccccc2oc2cc(OCCCBr)cc(O)c12 | > 100 µM | > 100 µM | 28.9 µM | > 100 µM | –
24 | O=c1c2ccccc2oc2cc(OCCN3CCCC3)cc(O)c12 | 11.3 µM | 14.6 µM | 5.63 µM | 12.8 µM | –
